These results are taken from ChEMBL document CHEMBL1157096, “Bioactive metabolites from cultures of basidiomycete Favolaschia tonkinensis” (J Nat Prod, 2010).

One experiment deals with Candida albicans. The experiment can be described thus: Antifungal activity against Candida albicans. The class given is functional, organism-based. In outline:
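Candida albicans tested by resazurin microplate assay, with IC50 in µg/mL.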

A further experiment has as its system Vero. The experiment can be described thus: Cytotoxicity against african green monkey Vero cells by green fluorescent protein assay. As to conditions: Chlorocebus sabaeus. The class given is cell-based. In outline:
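Vero (African green monkey kidney fibroblast) cytotoxicity measured by green fluorescent protein (GFP)-based method.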

Another experiment concerns KB. The experiment can be described thus: Cytotoxicity against human KB cells by resazurin microplate assay. The class given is functional, cell-based. In short, it runs like this:
(§1)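 Resazurin microplate assay on KB (oral human epidermoid carcinoma), MCF-7 (human breast cancer) and NCI-H187 (human small-cell lung cancer) cells, with IC50 in µg/mL.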
A general note: Resazurin is reduced to fluorescent resorufin, in cell work by metabolically active cells.

The test system of a further experiment is MCF7. The experiment can be described thus: Cytotoxicity against human MCF7 cells by resazurin microplate assay. It counts as functional, cell-based. In short, it runs like this:
as §1

Experiment [1] deals with Plasmodium falciparum. Description: Antimalarial activity against Plasmodium falciparum K1. The class given is functional, organism-based. In outline:
(§2)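 Plasmodium falciparum strain K1 tested by microculture radioisotope technique, with IC50 in µg/mL.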

A further experiment relates to NCI-H187. The experiment can be described thus: Cytotoxicity against human NCI-H187 cells by resazurin microplate assay. The class given is functional, cell-based. In short, it runs like this: as §1
The subject of experiment [2] is Plasmodium falciparum. The experiment can be described thus: Antimalarial activity against Plasmodium falciparum K1 assessed as [G-3H]hypoxanthine uptake after 24 hrs by scintillation counting. It counts as functional, organism-based. As to conditions: K1, 24 h. In outline:
as §2

Molecules are shown by their SMILES. ≈ marks a conversion by molar mass, not a printed value.

The IC50 is the concentration needed to halve the response being measured. As to `CO/C=C(/C(=O)OC)[C@H](C)[C@H](/C=C/c1ccc(Cl)c(OC)c1)OC` [(-)-OUDEMANSIN B], the IC50 with Candida albicans stood at 0.89 µg/mL (≈ 2.51 µM); with Vero it was 14.3 µg/mL (≈ 40.2 µM); in the experiment with KB it was 0.73 µg/mL (≈ 2.06 µM); with MCF7, 27.8 µg/mL (≈ 78.5 µM); with Plasmodium falciparum [1], 0.4 µg/mL (≈ 1.13 µM); in the experiment on NCI-H187, 0.02 µg/mL (≈ 0.0564 µM).
For `CO/C=C(/C(=O)OC)[C@H](C)[C@H](/C=C/c1ccccc1)OC`, the IC50 is 0.76 µg/mL (≈ 2.62 µM) with Candida albicans; 39.2 µg/mL (≈ 135 µM) in the experiment with Vero; 5.48 µg/mL (≈ 18.9 µM) in the experiment with KB; > 50 µg/mL with MCF7; 3 µg/mL (≈ 10.3 µM) with Plasmodium falciparum [1]; 15.1 µg/mL (≈ 52 µM) with NCI-H187.
In the case of `O=C(O)c1ccc2c(c1)C=C/C(=C\Cl)CO2`, the IC50 is > 10 µg/mL in the experiment on Plasmodium falciparum [2]; > 50 µg/mL with Candida albicans; > 50 µg/mL in the experiment with Vero; 0.78 µg/mL (≈ 3.3 µM) in the experiment on KB; > 50 µg/mL in the experiment with MCF7; 11.7 µg/mL (≈ 49.3 µM) with NCI-H187.
With `C[C@@H]1[C@H](O)[C@@H](C)/C=C/C=C/C=C/C=C/C=C/C=C/C=C/[C@H](O[C@@H]2O[C@H](C)[C@@H](O)[C@H](N)[C@@H]2O)C[C@@H]2O[C@](O)(C[C@@H](O)C[C@@H](O)[C@H](O)CC[C@@H](O)C[C@@H](O)CC(=O)O[C@H]1C)C[C@H](O)[C@H]2C(=O)O` [AMPHOTERICIN B], the IC50 with Candida albicans worked out at 0.07 µg/mL (≈ 0.0758 µM).
In the case of `COc1cccc2c1C(=O)c1c(O)c3c(c(O)c1C2=O)C[C@@](O)(C(=O)CO)C[C@@H]3O[C@H]1C[C@H](N)[C@H](O)[C@H](C)O1` [DOXORUBICIN], the IC50 in the experiment with KB came to 0.25 µg/mL (≈ 0.46 µM); in the experiment with MCF7 it was 0.57 µg/mL (≈ 1.05 µM); in the experiment on NCI-H187 it was 0.04 µg/mL (≈ 0.0736 µM).
In the case of `CO\C=C(C(=O)OC)/C(C)=C(\C=C\c1ccc2c(c1)OC(C)(C)[C@@H](OCC=C(C)C)CO2)OC`, the IC50 is 0.03 µg/mL (≈ 0.0635 µM) in the experiment with Plasmodium falciparum [2]; 0.5 µg/mL (≈ 1.06 µM) in the experiment on Candida albicans; 24 µg/mL (≈ 50.7 µM) in the experiment on Vero; 14.3 µg/mL (≈ 30.3 µM) in the experiment on KB; 15.4 µg/mL (≈ 32.6 µM) with MCF7; 0.36 µg/mL (≈ 0.762 µM) with NCI-H187.
In the case of `NC(=O)c1ccc2c(c1)C=C/C(=C\Cl)CO2`, the IC50 with Plasmodium falciparum [2] was > 10 µg/mL; with Candida albicans it was > 50 µg/mL; with Vero it was > 50 µg/mL; with KB it was 12.1 µg/mL (≈ 51.6 µM); with MCF7, > 50 µg/mL; in the experiment with NCI-H187, > 50 µg/mL.
Consider `CO\C=C(C(=O)OC)/C(C)=C(\C=C\c1ccc(Cl)c(OC)c1)OC` [9-METHOXYSTROBILURIN B], for which the IC50 in the experiment with Plasmodium falciparum [2] came out at 0.3 µg/mL (≈ 0.85 µM); in the experiment with Candida albicans, 0.22 µg/mL (≈ 0.624 µM); with Vero it was 7.91 µg/mL (≈ 22.4 µM); in the experiment on KB, 5.45 µg/mL (≈ 15.4 µM); in the experiment on MCF7, 4.86 µg/mL (≈ 13.8 µM); in the experiment on NCI-H187, 0.4 µg/mL (≈ 1.13 µM).
On to `Cc1c2ccncc2c(C)c2c1[nH]c1ccccc12` [ELLIPTECINE], for which the values for the IC50 in the experiment with Vero, in the experiment with KB and with NCI-H187 were 1.18 µg/mL (≈ 4.79 µM), 0.45 µg/mL (≈ 1.83 µM) and 0.68 µg/mL (≈ 2.76 µM), respectively.
Regarding `C[C@H]1[C@@H](O)O[C@@H]2O[C@@]3(C)CC[C@H]4[C@H](C)CC[C@@H]1[C@@]24OO3` [ARTENIMOL], the IC50 in the experiment with Plasmodium falciparum [2] was determined as 0.0011 µg/mL (≈ 0.00387 µM).
As for `CO\C=C(C(=O)OC)/C(C)=C(\C=C\c1ccccc1)OC` [9-METHOXYSTROBILURIN A], the IC50 in the experiment with Plasmodium falciparum [2] came to 0.39 µg/mL (≈ 1.35 µM); with Candida albicans, 0.06 µg/mL (≈ 0.208 µM); with Vero it was 21.3 µg/mL (≈ 73.8 µM); in the experiment with KB it was 1.39 µg/mL (≈ 4.82 µM); in the experiment on MCF7 it was 12.4 µg/mL (≈ 43.1 µM); in the experiment with NCI-H187 it was 1.57 µg/mL (≈ 5.44 µM).
